Laboratory results as given in ChEMBL document CHEMBL1151697, “Synthesis and structure-activity relationships for biphenyl H3 receptor antagonists with moderate anti-cholinesterase activity” (Bioorg Med Chem, 2008).
The source made the active and inactive calls. The calls are words filed in the database; no cut-off is given here.

Key:
[1] = target: Histamine H3 receptor (Rattus norvegicus, UniProt Q9QYN8); assay: Displacement of [3H]RAMHA from histamine H3 receptor in Wistar rat brain membrane; assay type: cell membranes
Sequence of Histamine H3 receptor (Rattus norvegicus, UniProt Q9QYN8) (Q9QYN8 whole entry): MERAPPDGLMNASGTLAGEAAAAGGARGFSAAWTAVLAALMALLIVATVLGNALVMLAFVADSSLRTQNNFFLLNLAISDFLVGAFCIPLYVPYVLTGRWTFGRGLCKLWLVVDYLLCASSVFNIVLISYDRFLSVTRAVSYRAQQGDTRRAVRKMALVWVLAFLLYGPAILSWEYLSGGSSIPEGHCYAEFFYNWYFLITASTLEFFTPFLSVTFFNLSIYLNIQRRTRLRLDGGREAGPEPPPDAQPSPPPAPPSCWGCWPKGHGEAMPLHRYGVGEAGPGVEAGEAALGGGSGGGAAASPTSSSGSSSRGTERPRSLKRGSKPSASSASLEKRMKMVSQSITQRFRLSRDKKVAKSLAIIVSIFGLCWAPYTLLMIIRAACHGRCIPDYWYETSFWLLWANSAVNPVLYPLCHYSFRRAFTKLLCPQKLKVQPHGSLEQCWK
How it was run: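 Membranes from male Wistar rat brain (150–200 g) incubated 45 min with 0.5 nM [3H]RAMHA and compound (0.03 nM to 10 µM) in 50 mM Tris–HCl pH 7.4, 50 mM NaCl, 0.5 mM EDTA. Vacuum filtration, two ice-cold buffer rinses. Nonspecific binding set with 10 µM thioperamide. pKi by Cheng–Prusoff.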

[2] = target: T1, Histamine H3 receptor (Homo sapiens, UniProt Q9Y5N1); assay: Displacement of [3H]RAMHA from human histamine H3 receptor expressed in SK-N-MC cells; assay type: cell-based
T1 sequence (Q9Y5N1 whole entry): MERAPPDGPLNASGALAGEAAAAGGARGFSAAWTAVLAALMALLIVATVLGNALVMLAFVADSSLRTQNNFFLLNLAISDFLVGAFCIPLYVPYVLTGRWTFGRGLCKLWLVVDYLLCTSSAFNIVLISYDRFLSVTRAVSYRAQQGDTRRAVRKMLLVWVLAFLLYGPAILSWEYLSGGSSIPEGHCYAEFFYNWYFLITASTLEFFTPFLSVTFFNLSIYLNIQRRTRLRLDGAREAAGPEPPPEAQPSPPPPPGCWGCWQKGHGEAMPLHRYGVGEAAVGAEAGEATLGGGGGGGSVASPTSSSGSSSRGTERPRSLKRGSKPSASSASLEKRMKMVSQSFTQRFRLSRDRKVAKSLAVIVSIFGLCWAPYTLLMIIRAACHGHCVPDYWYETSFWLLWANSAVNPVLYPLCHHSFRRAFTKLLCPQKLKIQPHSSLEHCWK
How it was run: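 SK-N-MC membranes bearing human H3 incubated 60 min at room temperature with 0.5 nM [3H]-(R)-α-methylhistamine and competitor (0.01 nM to 10 µM). Rapid filtration, two washes in ice-cold 50 mM Tris–HCl/5 mM EDTA. Nonspecific binding with 10 µM histamine. pKi via Cheng–Prusoff; means of 4–6 experiments.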

[3] = target: T2, Acetylcholinesterase (Rattus norvegicus, UniProt P37136); assay: Inhibition of acetylcholinesterase in Wistar rat brain homogenate by Ellman's method; assay type: tissue-based
T2 sequence (P37136 whole entry): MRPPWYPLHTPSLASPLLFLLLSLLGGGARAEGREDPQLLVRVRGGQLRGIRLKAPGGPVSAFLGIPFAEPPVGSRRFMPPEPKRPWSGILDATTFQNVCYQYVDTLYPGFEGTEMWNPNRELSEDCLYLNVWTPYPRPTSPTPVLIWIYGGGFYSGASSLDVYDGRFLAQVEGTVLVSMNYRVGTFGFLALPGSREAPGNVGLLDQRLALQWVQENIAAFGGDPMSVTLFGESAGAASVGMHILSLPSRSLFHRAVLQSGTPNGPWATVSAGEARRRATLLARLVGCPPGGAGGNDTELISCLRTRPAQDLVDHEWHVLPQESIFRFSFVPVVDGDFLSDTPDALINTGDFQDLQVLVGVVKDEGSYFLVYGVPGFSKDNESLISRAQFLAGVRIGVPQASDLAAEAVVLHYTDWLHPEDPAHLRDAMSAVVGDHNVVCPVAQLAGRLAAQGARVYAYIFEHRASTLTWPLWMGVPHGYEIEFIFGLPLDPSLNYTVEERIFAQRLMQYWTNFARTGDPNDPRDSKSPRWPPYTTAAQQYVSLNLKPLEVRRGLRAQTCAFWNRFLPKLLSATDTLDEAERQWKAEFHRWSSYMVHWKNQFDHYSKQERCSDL

[4] = target: Histamine H4 receptor (Homo sapiens, UniProt Q9H3N8); assay: Displacement of [3H]histamine from human histamine H4 receptor expressed in SK-N-MC cells at upto 10 uM
Sequence of Histamine H4 receptor (Q9H3N8 whole entry): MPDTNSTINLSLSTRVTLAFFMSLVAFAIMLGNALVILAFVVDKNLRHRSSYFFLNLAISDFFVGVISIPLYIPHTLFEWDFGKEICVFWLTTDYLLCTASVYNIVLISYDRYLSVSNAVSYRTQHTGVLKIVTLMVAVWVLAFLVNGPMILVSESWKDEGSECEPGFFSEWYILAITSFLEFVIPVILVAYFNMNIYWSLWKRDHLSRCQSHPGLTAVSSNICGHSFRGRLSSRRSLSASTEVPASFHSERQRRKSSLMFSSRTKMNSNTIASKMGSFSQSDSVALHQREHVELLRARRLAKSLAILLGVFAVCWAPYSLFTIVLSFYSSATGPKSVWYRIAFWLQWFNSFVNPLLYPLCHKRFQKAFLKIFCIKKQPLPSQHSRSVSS

[5] = target: T3, Acetylcholinesterase (Rattus norvegicus) (UniProt P37136); assay: Inhibition of acetylcholinesterase in Wistar rat brain homogenate at upto 1 to 100 uM by Ellman's method; assay type: tissue-based
T3 sequence (whole entry): T2 sequence (P37136 whole entry)
How it was run: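 Male Wistar rat (150–200 g) brain homogenate in 0.1 M phosphate buffer (pH 8.0) with DTNB (5 mM) and compound at 1–100 µM. Reaction started at 37 °C by adding acetylthiocholine (75 mM solution) and stopped after 15 min with 4% formalin. 5-Thio-2-nitrobenzoate absorbance at 412 nm. Percent inhibition versus control; reported as pIC50.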

[6] = system: SK-N-MC; assay: Cytotoxicity against human SK-N-MC cells at 1 uM after 6 hrs by MTT test; assay type: functional, cell-based
How it was run: (§1)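 MTT viability test: SK-N-MC cells held 6 h with compound (1–10 µM) or vehicle. MTT (5 mg/ml stock) added for 3 h, cells washed in PBS, formazan dissolved in 0.1 N HCl in isopropanol, absorbance read at 570 nm. Viability given relative to control.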

[7] = target: Histamine H2 receptor (Cavia porcellus) (UniProt P47747); assay: Antagonist activity at histamine H2 receptor in guinea pig atrium assessed as changes in rate of spontaneous beat at upto 10 uM; assay type: functional, tissue-based; conditions: Cardiac atrium
Sequence of Histamine H2 receptor (Cavia porcellus) (P47747 whole entry): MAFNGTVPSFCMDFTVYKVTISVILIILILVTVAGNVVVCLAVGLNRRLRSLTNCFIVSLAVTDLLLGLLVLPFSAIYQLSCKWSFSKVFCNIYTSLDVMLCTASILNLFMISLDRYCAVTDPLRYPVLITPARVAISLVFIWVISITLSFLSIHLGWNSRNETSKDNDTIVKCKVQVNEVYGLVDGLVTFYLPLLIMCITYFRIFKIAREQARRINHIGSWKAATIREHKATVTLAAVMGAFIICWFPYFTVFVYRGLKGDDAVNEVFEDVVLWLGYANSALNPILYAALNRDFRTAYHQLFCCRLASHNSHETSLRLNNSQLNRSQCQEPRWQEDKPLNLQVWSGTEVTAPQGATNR
How it was run: (§2)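 Guinea-pig atria (H2) in Ringer–Locke at 31 °C (mM: NaCl 154.0, KCl 5.6, CaCl2 1.08, NaHCO3 5.95, glucose 11.1), gassed 95% O2–5% CO2. Spontaneous beating rate recorded by cardiotachograph. Cumulative dimaprit curves (0.1–100 µM) run without and with compound up to 10 µM. Affinity given as pKB by Furchgott, or as pD2′ by Van Rossum if non-surmountable.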

[8] = target: Histamine H3 receptor (Cavia porcellus) (UniProt Q9JI35); assay: Antagonist activity at histamine H3 receptor in electrically-stimulated guinea pig ileum assessed as inhibition of (R)-alpha-methylhistamine-induced twitch contraction in presence of 1 uM mepyramine; assay type: functional, tissue-based
Sequence of Histamine H3 receptor (Cavia porcellus) (Q9JI35 whole entry): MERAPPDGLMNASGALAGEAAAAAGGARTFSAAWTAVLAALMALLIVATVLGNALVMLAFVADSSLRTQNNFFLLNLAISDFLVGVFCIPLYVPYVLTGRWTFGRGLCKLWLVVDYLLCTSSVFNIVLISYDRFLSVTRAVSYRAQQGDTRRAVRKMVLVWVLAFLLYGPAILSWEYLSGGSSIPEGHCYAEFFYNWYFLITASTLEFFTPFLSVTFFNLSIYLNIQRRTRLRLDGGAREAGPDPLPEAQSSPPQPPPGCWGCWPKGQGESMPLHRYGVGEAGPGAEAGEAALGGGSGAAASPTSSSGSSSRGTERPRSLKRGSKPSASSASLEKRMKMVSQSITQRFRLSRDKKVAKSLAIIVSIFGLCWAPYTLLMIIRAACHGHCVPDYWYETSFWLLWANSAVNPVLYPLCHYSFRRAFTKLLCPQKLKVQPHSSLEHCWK
How it was run: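 Guinea-pig ileum, electrically stimulated (0.1 Hz, 1 ms, submaximal voltage). Twitch inhibition by cumulative (R)-α-methylhistamine (1 nM to 1 µM) with 1 µM mepyramine present. Compounds tested at 1 nM to 30 µM. Potency as pKB from Furchgott's equation, or as pD2′ (Van Rossum) for non-surmountable antagonism.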

[9] = target: T1, Histamine H3 receptor; assay: Antagonist activity at human histamine H3 receptor expressed in SK-N-MC cells by CRE-mediated beta-galactosidase reporter gene assay administered 10 mins before (R)-alpha-methylhistamine challenge after 6 hrs; assay type: functional, cell-based
How it was run: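 SK-N-MC cells stably carrying human H3 and a β-galactosidase reporter. Compound added to medium, forskolin 5 min later, then (R)-α-methylhistamine 10 min after compound; 6 h at 37 °C. Cells lysed in phosphate assay buffer (pH 8) with 0.5% Triton and 40 mM β-mercaptoethanol; β-galactosidase read at 570 nm. Means of 4–6 experiments.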

[10] = target: Histamine H1 receptor (Cavia porcellus) (UniProt P31389); assay: Antagonist activity at histamine H1 receptor in guinea pig terminal ileum; assay type: functional, tissue-based
Sequence of Histamine H1 receptor (Cavia porcellus) (P31389 whole entry): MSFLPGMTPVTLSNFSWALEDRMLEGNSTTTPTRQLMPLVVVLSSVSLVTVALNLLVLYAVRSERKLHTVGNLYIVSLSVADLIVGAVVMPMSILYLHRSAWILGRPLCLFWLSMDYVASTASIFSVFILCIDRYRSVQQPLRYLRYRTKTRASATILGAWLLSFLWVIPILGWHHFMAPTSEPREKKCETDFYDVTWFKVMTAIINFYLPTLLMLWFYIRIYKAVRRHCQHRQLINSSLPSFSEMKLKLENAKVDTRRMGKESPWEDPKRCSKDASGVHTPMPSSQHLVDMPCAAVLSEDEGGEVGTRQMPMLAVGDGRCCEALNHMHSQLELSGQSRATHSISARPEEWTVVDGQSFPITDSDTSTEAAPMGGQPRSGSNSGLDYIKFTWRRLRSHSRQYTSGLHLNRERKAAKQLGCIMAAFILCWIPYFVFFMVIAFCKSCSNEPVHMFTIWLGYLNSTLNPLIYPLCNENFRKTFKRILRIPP
How it was run: (§3)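 Guinea-pig (250–350 g) terminal ileum (H1) suspended isometrically in Krebs–Henseleit at 37 °C, aerated 95% O2–5% CO2. Cumulative histamine curves (1 nM to 1 µM) run without and with compound up to 10 µM. pKB (apparent pA2) from Furchgott's equation; pD2′ from Van Rossum's equation when antagonism was non-surmountable.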

[11] = system: SK-N-MC; assay: Cytotoxicity against human SK-N-MC cells at 10 uM after 6 hrs by MTT test; assay type: functional, cell-based; how it was run: as §1
[12] = target: Histamine H1 receptor (Cavia porcellus) (UniProt P31389); assay: Antagonist activity at histamine H1 receptor in guinea pig terminal ileum at upto 10 uM; assay type: functional, tissue-based; how it was run: as §3
[13] = target: T3, Acetylcholinesterase (Rattus norvegicus); assay: Inhibition of acetylcholinesterase in Wistar rat brain homogenate at upto 10 uM by Ellman's method; assay type: tissue-based
[14] = target: Histamine H2 receptor (Cavia porcellus) (UniProt P47747); assay: Antagonist activity at histamine H2 receptor in guinea pig atrium assessed as changes in rate of spontaneous beat at upto 1 uM; assay type: functional, tissue-based; conditions: Cardiac atrium; how it was run: as §2

SMILES	Ki [1]	Ki [2]	IC50 [3]	Activity [4]	inhibition [5]	Activity [6]	Activity [7]	pKb [8]	pKb [9]	pKb [10]	Activity [11]	Activity [12]	Activity [13]	pD2 [10]	Activity [14]
C(CCCCN1CCCCC1)CCCCN1CCCCC1	15.8 nM	4.47 nM	–	–	–	–	–	–	–	–	–	–	–	–	–
CCCN(CCC)Cc1ccc(-c2ccc(CN3CCCCC3)cc2)cc1	3.16 nM	1.74 nM	1480 nM	inactive	93%	Not toxic	inactive	9.12	8.18	5.48	Not toxic	–	–	–	–
c1cc(-c2ccc(CN3CCOCC3)cc2)ccc1CN1CCCCC1	15.5 nM	19.5 nM	–	inactive	–	Not toxic	inactive	9.07	7.77	–	Not toxic	inactive	inactive	–	–
CC1CCN(Cc2ccc(-c3ccc(CN4CCCCC4)cc3)cc2)CC1	5.75 nM	2.4 nM	1410 nM	inactive	93%	Not toxic	inactive	8.75	8.64	–	Not toxic	inactive	–	–	–
CCN(CC)Cc1ccc(-c2ccc(CN(CC)CC)cc2)cc1	2.4 nM	2.82 nM	–	inactive	–	Not toxic	inactive	9.34	8.96	–	Not toxic	inactive	inactive	–	–
CC(=O)N1CCN(Cc2ccc(-c3ccc(CN4CCCCC4)cc3)cc2)CC1	–	–	11500 nM	inactive	79%	Not toxic	inactive	7.79	7.86	–	Not toxic	–	–	4.46	–
CN(C)Cc1ccc(-c2ccc(CN(C)C)cc2)cc1	–	–	–	inactive	–	Not toxic	inactive	8.46	8.17	–	Not toxic	inactive	inactive	–	–
CCCN(CCC)Cc1ccc(-c2ccc(CC(=O)N3CCCCC3)cc2)cc1	178 nM	251 nM	10500 nM	inactive	65%	Not toxic	–	7.24	6.96	5.44	Not toxic	–	–	–	inactive
O=C1CCCCN1Cc1ccc(-c2ccc(CN3CCCCC3)cc2)cc1	–	–	–	inactive	–	Not toxic	inactive	7.57	7.46	–	Not toxic	inactive	inactive	–	–
CN(Cc1ccc(-c2ccc(CN3CCCCC3)cc2)cc1)C1CCCCC1	7.41 nM	2.75 nM	1380 nM	inactive	93%	Not toxic	inactive	8.46	9.19	5.56	Not toxic	–	–	–	–
CCN(CC)Cc1ccc(-c2ccc(CN3CCCCC3)cc2)cc1	2.57 nM	1.95 nM	–	inactive	–	Not toxic	inactive	9.41	8.9	–	Not toxic	inactive	inactive	–	–
c1cc(-c2ccc(CN3CCOCC3)cc2)ccc1CN1CCOCC1	–	–	–	inactive	–	Not toxic	inactive	–	7.67	–	Not toxic	inactive	inactive	–	–
CN(C)CCc1ccc(-c2ccc(CCN(C)C)cc2)cc1	19.5 nM	5.13 nM	–	inactive	–	–	inactive	8.04	8.06	–	–	inactive	inactive	–	–
CC1CCN(Cc2ccc(-c3ccc(CN4CCC(C)CC4)cc3)cc2)CC1	–	–	3550 nM	inactive	83%	Not toxic	inactive	7.3	7.68	5.89	Not toxic	–	–	–	–
